Assay results published in ChEMBL document CHEMBL4680111, “Target Validation and Identification of Novel Boronate Inhibitors of the Plasmodium falciparum Proteasome” (J Med Chem, 2018).
Active and inactive are the calls of the source. No cut-off for these calls is given here.

Columns and labels:
[1] = test system: Plasmodium falciparum 3D7; experiment: Inhibition of 20S proteasome beta 5 subunit from bortezomib resistant Plasmodium falciparum 3D7 trophozoite infected erythrocytes assessed as inhibition of BMV037 probe labeling at 1 to 10 uM incubated for 1 hr by SDS-PAGE analysis; conditions: dose 1-10 µM
[2] = biological target: T1, Proteasome Macropain subunit MB1 (Homo sapiens) (UniProt P28074); experiment: Inhibition of human 20S constitutive proteasome beta 5 subunit assessed as inhibition of BMV037 probe labeling at 10 uM incubated for 1 hr by SDS-PAGE analysis
T1 sequence (whole entry): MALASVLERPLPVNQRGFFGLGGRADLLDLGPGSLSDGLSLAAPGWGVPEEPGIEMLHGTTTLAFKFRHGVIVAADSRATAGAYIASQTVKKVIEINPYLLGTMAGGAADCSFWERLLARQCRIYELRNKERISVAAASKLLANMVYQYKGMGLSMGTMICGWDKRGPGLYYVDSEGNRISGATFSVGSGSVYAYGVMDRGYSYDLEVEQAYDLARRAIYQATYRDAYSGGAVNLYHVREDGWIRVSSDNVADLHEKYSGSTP
Summary of the method: (§1)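 Purified human constitutive 20S (20 nM) was treated with compound at 37°C for 1 h, then labelled with 10 µM BMV037 at 37°C for 2 h. Samples were run on 10% Bis-Tris gel with MOPS buffer, and active subunits were detected by Cy5 fluorescence scan.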

[3] = biological target: T2, Proteasome subunit beta type-7 (Homo sapiens, UniProt Q99436); experiment: Inhibition of human 20S constitutive proteasome beta 2 subunit trypsin-like activity using fluorogenic peptide Ac-WLR-AMC as substrate in presence of PA28alpha incubated for 1 to 2 hrs by fluorescence microplate reader assay
T2 sequence (Q99436 whole entry): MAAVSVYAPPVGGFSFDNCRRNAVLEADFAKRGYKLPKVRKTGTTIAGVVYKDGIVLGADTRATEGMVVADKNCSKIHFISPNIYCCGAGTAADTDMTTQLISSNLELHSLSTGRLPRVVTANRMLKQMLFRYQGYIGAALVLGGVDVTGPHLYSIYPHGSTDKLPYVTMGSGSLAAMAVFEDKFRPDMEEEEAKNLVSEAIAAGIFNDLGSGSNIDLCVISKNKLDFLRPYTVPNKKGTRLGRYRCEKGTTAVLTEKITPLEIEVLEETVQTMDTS

[4] = test system: Plasmodium falciparum; experiment: Synergistic antiplasmodial activity against DHA-resistant and sorbitol synchronized ring stage forms of Plasmodium falciparum Cam3.II^R539T expressing K13 mutant assessed as reduction in parasitemia incubated for 3 hrs in presence of DHA by pulse exposure based Syto-61 staining dye based flow cytometry analysis; format: functional, organism-based
[5] = biological target: T3, Proteasome subunit beta type-9 (Homo sapiens) (UniProt P28065); experiment: Inhibition of human 20S immunoproteasome beta 1 subunit assessed as inhibition of BMV037 probe labeling at 1 to 10 uM incubated for 1 hr by SDS-PAGE analysis; conditions: dose 1-10 µM
T3 sequence (whole entry): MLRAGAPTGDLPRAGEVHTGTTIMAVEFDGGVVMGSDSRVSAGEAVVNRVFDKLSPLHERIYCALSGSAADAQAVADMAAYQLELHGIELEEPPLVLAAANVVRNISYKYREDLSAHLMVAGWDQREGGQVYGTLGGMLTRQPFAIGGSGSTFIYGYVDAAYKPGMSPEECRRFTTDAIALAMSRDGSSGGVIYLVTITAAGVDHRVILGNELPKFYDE
Summary of the method: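 Purified human immuno-20S (20 nM) was incubated with compound at 37°C for 1 h, then labelled with 10 µM BMV037 at 37°C for 2 h. Samples were run on 4-12% Bis-Tris gel with MES buffer, and active subunits were visualised by Cy5 fluorescence.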

[6] = biological target: T4, Proteasome component C5 (Homo sapiens) (UniProt P20618); experiment: Inhibition of human 20S constitutive proteasome beta 1 subunit assessed as inhibition of BMV037 probe labeling at 1 to 10 uM incubated for 1 hr by SDS-PAGE analysis; conditions: dose 1-10 µM; summary of the method: as §1
T4 sequence (whole entry): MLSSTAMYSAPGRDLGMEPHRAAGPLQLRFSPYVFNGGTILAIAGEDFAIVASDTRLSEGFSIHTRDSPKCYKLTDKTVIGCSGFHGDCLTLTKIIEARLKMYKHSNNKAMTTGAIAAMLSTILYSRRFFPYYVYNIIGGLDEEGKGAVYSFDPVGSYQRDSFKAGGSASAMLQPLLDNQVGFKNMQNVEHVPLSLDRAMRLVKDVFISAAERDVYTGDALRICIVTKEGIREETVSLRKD

[7] = test system: Plasmodium falciparum 3D7; experiment: Inhibition of 20S proteasome beta 2 subunit in bortezomib-resistant Plasmodium falciparum 3D7 assessed as inhibition of BMV037 probe labeling at 1 to 10 uM incubated for 1 hr by SDS-PAGE analysis; conditions: dose 1-10 µM
[8] = biological target: T4, Proteasome component C5 (Homo sapiens); experiment: Inhibition of human 20S constitutive proteasome beta 1 subunit assessed as inhibition of BMV037 probe labeling at 1 uM incubated for 1 hr by SDS-PAGE analysis; summary of the method: as §1
[9] = biological target: T1, Proteasome Macropain subunit MB1 (Homo sapiens); experiment: Inhibition of human 20S constitutive proteasome beta 5 subunit assessed as inhibition of BMV037 probe labeling at 1 uM incubated for 1 hr by SDS-PAGE analysis; summary of the method: as §1
[10] = biological target: T1, Proteasome Macropain subunit MB1 (Homo sapiens); experiment: Inhibition of human 20S constitutive proteasome beta 5 subunit assessed as inhibition of BMV037 probe labeling at 1 to 10 uM incubated for 1 hr by SDS-PAGE analysis; conditions: dose 1-10 µM; summary of the method: as §1
[11] = test system: Plasmodium falciparum 3D7; experiment: Inhibition of 20S proteasome beta 2 subunit from bortezomib resistant Plasmodium falciparum 3D7 trophozoite infected erythrocytes assessed as inhibition of BMV037 probe labeling at 1 to 10 uM incubated for 1 hr by SDS-PAGE analysis; conditions: dose 1-10 µM
[12] = test system: Plasmodium falciparum; experiment: Binding affinity to Plasmodium falciparum 20S proteasome beta 2 subunit assessed as half-life using fluorogenic peptide Ac-WLR-AMC as substrate in presence of PA28alpha by fluorescence based microplate reader assay
[13] = biological target: Proteasome Macropain subunit (Homo sapiens) (UniProt P49721); experiment: Binding affinity to human 20S constitutive proteasome beta 2 subunit assessed as half-life using fluorogenic peptide Ac-WLR-AMC as substrate in presence of PA28alpha by fluorescence based microplate reader assay
Chain of Proteasome Macropain subunit (Homo sapiens) (P49721 whole entry): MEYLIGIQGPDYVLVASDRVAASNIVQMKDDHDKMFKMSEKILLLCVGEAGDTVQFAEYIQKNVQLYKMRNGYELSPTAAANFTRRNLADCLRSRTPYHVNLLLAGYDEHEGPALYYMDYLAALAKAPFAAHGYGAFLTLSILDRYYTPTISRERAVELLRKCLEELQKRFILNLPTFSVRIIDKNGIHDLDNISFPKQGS

[14] = test system: Plasmodium falciparum; experiment: Binding affinity to Plasmodium falciparum 20S proteasome beta 5 subunit assessed as half-life using fluorogenic peptide Ac-WLA-AMC as substrate in presence of PA28alpha by fluorescence based microplate reader assay
[15] = biological target: T1, Proteasome Macropain subunit MB1 (Homo sapiens); experiment: Binding affinity to human 20S constitutive proteasome beta 5 subunit assessed as half-life using fluorogenic peptide Ac-WLA-AMC as substrate in presence of PA28alpha by fluorescence based microplate reader assay
[16] = test system: Plasmodium falciparum; experiment: Inhibition of proteasome in Plasmodium falciparum trophozoite stage transfected with GFP-DD assessed as reduction in GFP-DD fusion protein degradation at 0.02 to 0.5 uM incubated for 3 hrs in absence of Shield-1 by Western blot analysis; conditions: dose 0.02-0.5 µM
Summary of the method: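 GFP-DD reporter parasites were held in Shield-1 for 24 h, washed out, then treated as trophozoites (5% hematocrit, 5% parasitemia) with compound for 3 h at 37°C. […] Representative of four independent experiments.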

[17] = Binding affinity to Plasmodium falciparum 20S proteasome beta 2 subunit assessed as equilibrium constant using fluorogenic peptide Ac-WLR-AMC as substrate in presence of PA28alpha by fluorescence based microplate reader assay
[18] = biological target: T5, Proteasome Macropain subunit MB1 (Homo sapiens, UniProt P28074); experiment: Binding affinity to human 20S constitutive proteasome beta 5 subunit assessed as equilibrium constant using fluorogenic peptide Ac-WLA-AMC as substrate in presence of PA28alpha by fluorescence based microplate reader assay
T5 sequence (P28074 whole entry): T1 sequence (whole entry)

| Structure (SMILES) | inhibition [1] | inhibition [2] | IC50 [3] | Activity [4] | inhibition [5] | inhibition [6] | inhibition [7] | inhibition [8] | inhibition [9] | inhibition [10] | inhibition [11] | T1/2 [12] | T1/2 [13] | T1/2 [14] | T1/2 [15] | inhibition [16] | Ki [17] | Ki [18] |
| --- | --- | --- | --- | --- | --- | --- | --- | --- | --- | --- | --- | --- | --- | --- | --- | --- | --- | --- |
| CC(=O)N1CCC[C@@H]1C(=O)N[C@@H](C)C(=O)N[C@@H](Cc1ccccc1)B(O)O | Active | inactive | > 10000 nM | Active | – | – | – | – | – | – | – | – | – | – | – | – | – | – |
| Cc1ccc(S(=O)(=O)N[C@@H](CC(=O)NCC(C)(C)C)C(=O)N[C@@H](Cc2ccccc2)C(=O)N[C@@H](CC(C)C)B(O)O)cc1 | Active | – | 440 nM | – | Active | Active | Active | inactive | inactive | Active | Active | – | – | – | – | – | – | – |
| CC(C)C[C@H](NC(=O)[C@H](Cc1ccccc1)NC(=O)Cc1ccc(O)cc1)B(O)O | – | – | 680 nM | Active | Active | Active | Active | – | – | Active | Active | 1.08 h | 2 min | 1.08 h | 1.77 h | Active | 6.4 nM | 0.13 nM |
